Measurements as given in ChEMBL document CHEMBL1139934, “Synthesis and biological activity of imidazopyridine anticoccidial agents: part I” (Eur J Med Chem, 2007).

How the values were obtained:
[1] = system: Eimeria tenella; assay: Anticococcidal activity against Eimeria tenella in Chick assessed as reduction in oocyte at 25 ppm relative to control; assay type: functional; set-up: scale not given: the % may be the effect or the level left
Outline: (§1)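 Expanded Mini-Assay Coccidiosis (ExMAC) in chickens infected with E. tenella, E. acervulina, E. mitis and E. maxima. Compound given in the feed at the stated ppm. Efficacy for each species is scored 0 to 4 from the percent oocyst reduction relative to an untreated control. Where a compound was tested more than once, all values are reported.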

[2] = molecular target: cGMP-dependent protein kinase (Eimeria tenella, UniProt Q8MMZ8); assay: Inhibition of Eimeria tenella cGMP-dependent protein kinase by Ten_K assay
cGMP-dependent protein kinase, sequence (Q8MMZ8 whole entry): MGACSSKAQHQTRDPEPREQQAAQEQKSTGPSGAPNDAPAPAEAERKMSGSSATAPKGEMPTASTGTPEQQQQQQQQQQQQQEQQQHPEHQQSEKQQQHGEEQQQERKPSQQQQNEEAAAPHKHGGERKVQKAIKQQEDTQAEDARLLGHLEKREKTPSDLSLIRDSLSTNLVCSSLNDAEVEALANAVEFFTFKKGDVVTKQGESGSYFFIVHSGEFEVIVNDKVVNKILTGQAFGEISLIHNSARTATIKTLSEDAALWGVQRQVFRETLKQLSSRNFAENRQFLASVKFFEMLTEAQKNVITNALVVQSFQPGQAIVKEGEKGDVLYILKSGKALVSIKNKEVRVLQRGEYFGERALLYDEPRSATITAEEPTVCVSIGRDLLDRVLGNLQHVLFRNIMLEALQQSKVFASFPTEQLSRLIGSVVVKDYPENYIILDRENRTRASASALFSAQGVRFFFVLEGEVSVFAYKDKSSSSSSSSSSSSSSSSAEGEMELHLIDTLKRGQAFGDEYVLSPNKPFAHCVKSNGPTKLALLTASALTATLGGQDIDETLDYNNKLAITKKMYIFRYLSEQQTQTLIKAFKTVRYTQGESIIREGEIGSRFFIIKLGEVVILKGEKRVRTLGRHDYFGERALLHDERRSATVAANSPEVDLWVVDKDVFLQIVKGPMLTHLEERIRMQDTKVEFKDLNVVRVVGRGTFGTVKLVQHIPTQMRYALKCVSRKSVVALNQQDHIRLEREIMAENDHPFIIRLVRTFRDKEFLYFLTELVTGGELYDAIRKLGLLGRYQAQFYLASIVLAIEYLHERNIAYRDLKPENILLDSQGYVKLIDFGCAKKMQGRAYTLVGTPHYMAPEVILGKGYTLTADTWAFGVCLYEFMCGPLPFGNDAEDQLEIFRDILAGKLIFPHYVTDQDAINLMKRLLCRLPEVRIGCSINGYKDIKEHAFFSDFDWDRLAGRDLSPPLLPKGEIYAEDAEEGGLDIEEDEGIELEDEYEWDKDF
Outline: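 Ten_K (Tenella Kinase) assay measuring inhibition of E. tenella PKG enzyme activity. Result expressed as the concentration giving 50% inhibition (IC50, nM). Where a compound was tested more than once, all values are reported.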

[3] = system: Eimeria acervulina; assay: Anticococcidal activity against Eimeria acervulina in Chick assessed as reduction in oocyte at 25 ppm relative to control; assay type: functional; set-up: scale not given: the % may be the effect or the level left; outline: as §1
[4] = system: Eimeria mitis; assay: Anticococcidal activity against Eimeria mitis in Chick assessed as reduction in oocyte at 25 ppm relative to control; assay type: functional; set-up: scale not given: the % may be the effect or the level left; outline: as §1
[5] = system: Eimeria maxima; assay: Anticococcidal activity against Eimeria maxima in Chick assessed as reduction in oocyte at 25 ppm relative to control; assay type: functional; set-up: scale not given: the % may be the effect or the level left; outline: as §1
[6] = system: Eimeria tenella; assay: Anticococcidal activity against Eimeria tenella in Chick assessed as reduction in oocyte at 12.5 ppm relative to control; assay type: functional; set-up: scale not given: the % may be the effect or the level left; outline: as §1
[7] = system: Eimeria acervulina; assay: Anticococcidal activity against Eimeria acervulina in Chick assessed as reduction in oocyte at 12.5 ppm relative to control; assay type: functional; set-up: scale not given: the % may be the effect or the level left; outline: as §1
[8] = system: Eimeria maxima; assay: Anticococcidal activity against Eimeria maxima in Chick assessed as reduction in oocyte at 12.5 ppm relative to control; assay type: functional; set-up: scale not given: the % may be the effect or the level left; outline: as §1
[9] = system: Eimeria mitis; assay: Anticococcidal activity against Eimeria mitis in Chick assessed as reduction in oocyte at 12.5 ppm relative to control; assay type: functional; set-up: scale not given: the % may be the effect or the level left; outline: as §1
[10] = system: Eimeria tenella; assay: Anticococcidal activity against Eimeria tenella in Chick assessed as reduction in oocyte at 6.25 ppm relative to control; assay type: functional; set-up: scale not given: the % may be the effect or the level left; outline: as §1
[11] = system: Eimeria acervulina; assay: Anticococcidal activity against Eimeria acervulina in Chick assessed as reduction in oocyte at 6.25 ppm relative to control; assay type: functional; set-up: scale not given: the % may be the effect or the level left; outline: as §1
[12] = system: Eimeria maxima; assay: Anticococcidal activity against Eimeria maxima in Chick assessed as reduction in oocyte at 6.25 ppm relative to control; assay type: functional; set-up: scale not given: the % may be the effect or the level left; outline: as §1
[13] = system: Eimeria mitis; assay: Anticococcidal activity against Eimeria mitis in Chick assessed as reduction in oocyte at 6.25 ppm relative to control; assay type: functional; set-up: scale not given: the % may be the effect or the level left; outline: as §1

SMILES | IC50 [2] [nM] | Activity [1] [%] | Activity [3] [%] | Activity [4] [%] | Activity [5] [%] | Activity [6] [%] | Activity [7] [%] | Activity [8] [%] | Activity [9] [%] | Activity [10] [%] | Activity [11] [%] | Activity [12] [%] | Activity [13] [%]
CN(C)Cc1ccn2c(-c3ccnc(NCc4ccc(Cl)cc4)n3)c(-c3ccc(F)cc3)nc2c1 | 0.24 | <50 | <50 | <50 | <50 | – | – | – | – | – | – | – | –
CCCNc1nccc(-c2c(-c3ccc(F)cc3)nc3cc(CN(C)C)ccn23)n1 | – | – | – | – | – | 80 | 80 | 80 | 80 | – | – | – | –
COCCCNc1nccc(-c2c(-c3ccc(F)cc3)nc3cc(CN(C)C)ccn23)n1 | 0.25 | 80 | 80 | <50 | 50 | – | – | – | – | – | – | – | –
CN(C)Cc1ccn2c(-c3ccnc(NC(=O)NC(C)(C)C)n3)c(-c3ccc(F)cc3)nc2c1 | 4.39 | – | – | – | – | 80 | 80 | 80 | 80 | – | – | – | –
CCCC(=O)Nc1nccc(-c2c(-c3ccc(F)cc3)nc3cc(CN(C)C)ccn23)n1 | 0.63 | – | – | – | – | 80 | 80 | 80 | 80 | <50 | <50 | 80 | <50
CN(C)Cc1ccn2c(-c3ccnc(NC(=O)C4CCCC4)n3)c(-c3ccc(F)cc3)nc2c1 | 0.21 | 80 | 80 | 80 | – | 80 | <50 | – | 80 | < 50 | <50 | – | <50
CN(C)Cc1ccn2c(-c3nc(N)ncc3Br)c(-c3ccc(F)cc3)nc2c1 | 5.8 | 50 | <50 | <50 | 50 | – | – | – | – | – | – | – | –
CN(C)Cc1ccn2c(-c3nc(N)ncc3C#N)c(-c3ccc(F)cc3)nc2c1 | 1.6 | <50 | <50 | <50 | <50 | – | – | – | – | – | – | – | –
CCNc1nccc(-c2c(-c3ccc(F)cc3)nc3cc(CN(C)C)ccn23)n1 | 0.23 | 80 | 80 | 80 | 80 | 80 | 80 | 80 | <50 | <50 | – | 80 | <50
CN(C)Cc1ccn2c(-c3ccnc(Nc4ccccn4)n3)c(-c3ccc(F)cc3)nc2c1 | 0.4 | 80 | <50 | 80 | 80 | 80 | <50 | 50 | 80 | – | – | – | –
CN(C)Cc1ccn2c(-c3ccnc(N)n3)c(-c3ccc(F)c(Br)c3)nc2c1 | 0.16 | 80 | 80 | <50 | 80 | – | – | – | – | – | – | – | –
Cc1cc(-c2nc3cc(CN(C)C)ccn3c2-c2ccnc(N)n2)ccc1F | 0.23 | 80 | 80 | 80 | – | 80 | 80 | – | 80 | 80 | 80 | – | 80
CN(C)Cc1ccn2c(-c3ccnc(NCc4cccc(Cl)c4)n3)c(-c3ccc(F)cc3)nc2c1 | 0.18 | <50 | <50 | <50 | 80 | – | – | – | – | – | – | – | –
CN(C)Cc1ccn2c(-c3ccnc(N)n3)c(-c3ccc(Cl)cc3)nc2c1 | 0.41 | 80 | 50 | 50 | – | <50 | <50 | – | <50 | – | – | – | –
CCC(=O)Nc1nccc(-c2c(-c3ccc(F)cc3)nc3cc(CN(C)C)ccn23)n1 | 0.3 | 80 | 80 | 80 | 80 | 80 | <50 | 80 | <50 | <50 | <50 | – | <50
CCCCC(=O)Nc1nccc(-c2c(-c3ccc(F)cc3)nc3cc(CN(C)C)ccn23)n1 | 0.25 | 80 | 80 | 80 | 80 | 50 | 50 | 80 | – | < 50 | 80 | 80 | <50
CN(C)Cc1ccn2c(-c3ccnc(NS(=O)(=O)c4ccccc4)n3)c(-c3ccc(F)cc3)nc2c1 | 0.25 | <50 | <50 | <50 | <50 | – | – | – | – | – | – | – | –
COC(=O)Nc1nccc(-c2c(-c3ccc(F)cc3)nc3cc(CN(C)C)ccn23)n1 | 0.45 | 80 | 80 | <50 | 80 | 80 | 80 | 80 | <50 | – | – | – | –

Further lines, with some results ahead:

IC50 [2] [nM] | SMILES | Activity [1] [%] | Activity [3] [%] | Activity [4] [%] | Activity [5] [%] | Activity [6] [%] | Activity [7] [%] | Activity [8] [%] | Activity [9] [%] | Activity [10] [%] | Activity [11] [%] | Activity [12] [%] | Activity [13] [%]
0.121 | Cc1ccc(CNc2nccc(-c3c(-c4ccc(F)cc4)nc4cc(CN(C)C)ccn34)n2)cc1 | <50 | 50 | <50 | 80 | – | – | – | – | – | – | – | –
0.1 | CN(C)Cc1ccn2c(-c3ccnc(N)n3)c(-c3ccc(F)cc3F)nc2c1 | 80 | 100 | 80 | – | 100 | 100 | – | 80 | 80 | 100 | – | 50
0.1 | CCCCCNc1nccc(-c2c(-c3ccc(F)cc3)nc3cc(CN(C)C)ccn23)n1 | <50 | 80 | 50 | 80 | – | – | – | – | – | – | – | –
0.056 | CN(C)Cc1ccn2c(-c3ccnc(NCc4ccccc4Cl)n3)c(-c3ccc(F)cc3)nc2c1 | 50 | <50 | <50 | 80 | – | – | – | – | – | – | – | –
0.026 | CN(C)Cc1ccn2c(-c3ccnc(NCc4cc(F)ccc4F)n3)c(-c3ccc(F)cc3)nc2c1 | <50 | <50 | <50 | 80 | – | – | – | – | – | – | – | –
0.087 | CN(C)Cc1ccn2c(-c3ccnc(NCc4ccccc4F)n3)c(-c3ccc(F)cc3)nc2c1 | 80 | <50 | 80 | 80 | – | – | – | – | – | – | – | –
0.13 | CCCCCCNc1nccc(-c2c(-c3ccc(F)cc3)nc3cc(CN(C)C)ccn23)n1 | 80 | <50 | <50 | <50 | – | – | – | – | – | – | – | –
0.15 | CN(C)Cc1ccn2c(-c3ccnc(NCc4ccc(F)cc4F)n3)c(-c3ccc(F)cc3)nc2c1 | <50 | <50 | <50 | 80 | – | – | – | – | – | – | – | –
0.083 | Cc1cccc(CNc2nccc(-c3c(-c4ccc(F)cc4)nc4cc(CN(C)C)ccn34)n2)c1 | 80 | <50 | <50 | <50 | – | – | – | – | – | – | – | –
0.08 | Cc1ccccc1CNc1nccc(-c2c(-c3ccc(F)cc3)nc3cc(CN(C)C)ccn23)n1 | <50 | <50 | <50 | 50 | – | – | – | – | – | – | – | –
0.12 | CN(C)Cc1ccn2c(-c3ccnc(NCc4cccc(F)c4F)n3)c(-c3ccc(F)cc3)nc2c1 | <50 | <50 | <50 | <50 | – | – | – | – | – | – | – | –
0.066 | CN(C)Cc1ccn2c(-c3ccnc(NCc4ccc(F)cc4)n3)c(-c3ccc(F)cc3)nc2c1 | 80 | 80 | 80 | 80 | <50 | <50 | <50 | <50 | – | – | – | –
0.06 | CN(C)Cc1ccn2c(-c3ccnc(NCc4ccc(F)c(F)c4)n3)c(-c3ccc(F)cc3)nc2c1 | <50 | <50 | <50 | <50 | – | – | – | – | – | – | – | –
0.11 | CN(C)Cc1ccn2c(-c3ccnc(NCc4cc(F)cc(F)c4)n3)c(-c3ccc(F)cc3)nc2c1 | 80 | 80 | <50 | 80 | <50 | <50 | <50 | <50 | – | – | – | –
